{"source": "ChEMBL document CHEMBL1157626", "about": "“A concise synthesis of 1,4-dihydro-[1,4]diazepine-5,7-dione, a novel 7-TM receptor ligand core structure with melanocortin receptor agonist activity” (Bioorg Med Chem, 2010)", "key": {"Melanocortin receptor 4 [1]": {"molecular_target": "T1, Melanocortin receptor 4 (Homo sapiens, UniProt P32245)", "T1 sequence (P32245 whole entry)": "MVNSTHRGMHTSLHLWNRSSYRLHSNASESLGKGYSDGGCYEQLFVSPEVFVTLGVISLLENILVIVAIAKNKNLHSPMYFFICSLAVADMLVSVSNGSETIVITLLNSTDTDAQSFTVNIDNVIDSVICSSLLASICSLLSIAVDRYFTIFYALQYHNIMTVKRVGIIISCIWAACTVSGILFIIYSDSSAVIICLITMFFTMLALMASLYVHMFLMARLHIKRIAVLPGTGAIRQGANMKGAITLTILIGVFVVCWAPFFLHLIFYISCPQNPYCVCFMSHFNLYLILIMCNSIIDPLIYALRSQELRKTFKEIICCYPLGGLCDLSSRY", "experiment": "Agonist activity at human MC4R expressed in CHO cells after 4 hrs by luciferase reporter gene assay", "assay_type": "functional, cell-based", "details": "read-out: pEC50 (converted)", "in_short": "(§1)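 CHO-6xCRE-luc+ cells expressing the human receptor, plated at 4000 cells/well in DMEM/F12 with 10% FBS 48 h before assay. Switched to serum-free medium 16 h before compound addition, then incubated 4 h at 37 °C. Luciferase read after 10 min dark adaptation. Activity expressed as % of fold stimulation by 1 × 10^-7 M NDP-aMSH (duplicate control wells).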"}, "Melanocortin receptor 4 [2]": {"molecular_target": "T1, Melanocortin receptor 4", "experiment": "Agonist activity at human MC4R expressed in CHO cells after 4 hrs by luciferase reporter gene assay relative to alpha-melanocyte stimulating hormone", "assay_type": "functional, cell-based", "in_short": "as §1"}, "[3]": {"molecular_target": "T2, Melanocyte-stimulating hormone receptor (Homo sapiens, UniProt Q01726)", "experiment": "Agonist activity at human MC1R expressed in CHO cells after 4 hrs by luciferase reporter gene assay", "assay_type": "functional, cell-based", "details": "read-out: pEC50 (converted)", "in_short": "as §1"}, "[4]": {"molecular_target": "T2, Melanocyte-stimulating hormone receptor", "experiment": "Agonist activity at human MC1R expressed in CHO cells after 4 hrs by luciferase reporter gene assay relative to alpha-melanocyte stimulating hormone", "assay_type": "functional, cell-based", "set-up": "concentration or dose not given beside the values", "in_short": "as §1"}, "[5]": {"experiment": "Cmax in Sprague-Dawley rat at 10 mg/kg, po", "assay_type": "ADME, organism-based", "set-up": "dose 10 mg/kg, route oral", "details": "in vivo", "in_short": "(§2)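 Single oral dose to Sprague Dawley rats, given as a suspension in 50% PEG/25% EtOH/25% H2O. Plasma samples collected over time to build the pharmacokinetic profile.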"}, "[6]": {"experiment": "Tmax in Sprague-Dawley rat at 10 mg/kg, po", "assay_type": "ADME, organism-based", "set-up": "dose 10 mg/kg, route oral", "details": "in vivo", "in_short": "as §2"}, "[7]": {"experiment": "AUC (0 to infinity) in Sprague-Dawley rat at 10 mg/kg, po", "assay_type": "ADME, organism-based", "set-up": "dose 10 mg/kg, route oral, time infinity", "details": "plasma", "in_short": "as §2"}, "[8]": {"experiment": "Oral bioavailability in Sprague-Dawley rat at 10 mg/kg", "assay_type": "ADME, organism-based", "details": "in vivo", "in_short": "as §2"}, "[9]": {"experiment": "Half life in Sprague-Dawley rat at 10 mg/kg, po", "assay_type": "ADME, organism-based", "set-up": "dose 10 mg/kg, route oral", "details": "in vivo", "in_short": "as §2"}, "Rattus norvegicus [10]": {"tested_on": "Rattus norvegicus", "experiment": "Anorexigenic activity in lean Sprague-Dawley rat assessed as suppression of peptide YY-induced food intake during day light cycle period at 5 mg/kg, po administered 30 mins before peptide YY challenge", "assay_type": "functional, organism-based", "set-up": "dose 5 mg/kg", "in_short": "(§3)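 Sated lean Sprague-Dawley rats with third-ventricle cannulae dosed by oral gavage at 10:30 AM. Vehicle was 50% PEG500/25% EtOH/25% water. 0.23 nmol PYY given ICV in sterile saline at 11:00 AM. Intake logged every half hour through the light period and the dark cycle (6 PM–6 AM). N = 5/group.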"}, "Rattus norvegicus [11]": {"tested_on": "Rattus norvegicus", "experiment": "Anorexigenic activity in lean Sprague-Dawley rat assessed as suppression of peptide YY-induced food intake during day light cycle period at 25 mg/kg, po administered 30 mins before peptide YY challenge", "assay_type": "functional, organism-based", "set-up": "dose 25 mg/kg", "in_short": "as §3"}, "Rattus norvegicus [12]": {"tested_on": "Rattus norvegicus", "experiment": "Anorexigenic activity in lean Sprague-Dawley rat assessed as suppression of peptide YY-induced nocturnal food intake during dark cycle period at 25 mg/kg, po administered 30 mins before peptide YY challenge", "assay_type": "functional, organism-based", "set-up": "dose 25 mg/kg", "in_short": "as §3"}, "Rattus norvegicus [13]": {"tested_on": "Rattus norvegicus", "experiment": "Anorexigenic activity in lean Sprague-Dawley rat assessed as suppression of nocturnal food intake during dark cycle period at 25 mg/kg, po administered prior to onset of nocturnal cycle", "assay_type": "functional"}}, "note": "The source made the active and inactive calls. The rule behind the calls is not given here."}
{"smiles": "COc1ccc(N(C(=O)CN2C=CN(c3ccccc3)C(=O)[C@H](Cc3n[nH]c4ccccc34)C2=O)C(C)C)cc1", "values": [{"measurement": "EC50", "setting": "Melanocortin receptor 4 [1]", "value": 339, "unit": "nM"}, {"measurement": "Activity", "setting": "Melanocortin receptor 4 [2]", "value": 53}, {"measurement": "EC50", "setting": "[3]", "value": 15.8, "unit": "nM"}, {"measurement": "Activity", "setting": "[4]", "value": 82, "unit": "%"}, {"measurement": "Cmax", "setting": "[5]", "value": 123, "unit": "ng/mL"}, {"measurement": "Tmax", "setting": "[6]", "value": 0.67, "unit": "h"}, {"measurement": "AUC(0-inf)", "setting": "[7]", "value": 260, "unit": "ng·h/mL"}, {"measurement": "bioavailability", "setting": "[8]", "value": 6.2, "unit": "%"}, {"measurement": "half-life", "setting": "[9]", "value": 1.5, "unit": "h"}, {"measurement": "inhibition", "setting": "Rattus norvegicus [10]", "value": "Active"}, {"measurement": "inhibition", "setting": "Rattus norvegicus [11]", "value": "Active"}, {"measurement": "inhibition", "setting": "Rattus norvegicus [12]", "value": "Active"}, {"measurement": "inhibition in vivo at 25 mg/kg", "setting": "Rattus norvegicus [13]", "value": 20, "unit": "%"}]}
